Assay results published in ChEMBL document CHEMBL4261527, “Benzylsulfanyl benzo-heterocycle amides and hydrazones as new agents against drug-susceptible and resistant Mycobacterium tuberculosis” (Medchemcomm, 2017).
In brackets after ≈: the same amount, converted by molar mass.

Experiments:
[1] = system: Mycobacterium tuberculosis; test: Antimycobacterial activity against p-aminosalicyclic acid-resistant Mycobacterium tuberculosis ATCC 35821 by resazurin dye based fluorimetric method; type: functional
[2] = Cytotoxicity against African green monkey Vero cells assessed as cell viability at 5 ug/ml after 72 hrs by CCK8 assay (reference value: 100%); type: cell-based; settings: chlorocebus sabaeus, read-out: Activity
Method in brief: (§1)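 Vero cells exposed to 0.01–20 μg/mL compound; vehicle control 0.625% DMSO set as 100%. Result given as percent cell viability.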

[3] = system: Mycobacterium tuberculosis; test: Antimycobacterial activity against Mycobacterium tuberculosis H37Rv ATCC 27294 measured after 7 days by microplate alamar blue assay; type: functional; settings: H37Rv ATCC 27294, 168 h
Method in brief: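 Mtb H37Rv (ATCC 27294) grown in Middlebrook 7H12 broth; MIC read by Microplate Alamar Blue Assay (MABA).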

[4] = Stability in human liver microsomes assessed as parent compound remaining after 30 mins by LC-MS/MS analysis; type: ADME, microsome; settings: read-out: Stability
Method in brief: (§2)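 Compound incubated with human liver microsomes; percent remaining measured at 15, 30 and 60 min, relative to the amount at 0 min taken as 100%.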

[5] = Stability in human liver microsomes assessed as parent compound remaining after 15 mins by LC-MS/MS analysis; type: ADME, microsome; settings: read-out: Stability; method in brief: as §2
[6] = Stability in human liver microsomes assessed as parent compound remaining after 60 mins by LC-MS/MS analysis; type: ADME, microsome; settings: read-out: Stability; method in brief: as §2
[7] = Cytotoxicity against African green monkey Vero cells assessed as cell viability at 1.25 ug/ml after 72 hrs by CCK8 assay (reference value: 100%); type: cell-based; settings: chlorocebus sabaeus, read-out: Activity; method in brief: as §1
[8] = Cytotoxicity against African green monkey Vero cells assessed as cell viability at 10 ug/ml after 72 hrs by CCK8 assay (reference value: 100%); type: cell-based; settings: chlorocebus sabaeus, read-out: Activity; method in brief: as §1
[9] = Cytotoxicity against African green monkey Vero cells assessed as cell viability at 0.625 ug/ml after 72 hrs by CCK8 assay (reference value: 100%); type: cell-based; settings: chlorocebus sabaeus, read-out: Activity; method in brief: as §1
[10] = Cytotoxicity against African green monkey Vero cells assessed as cell viability at 0.01 ug/ml after 72 hrs by CCK8 assay (reference value: 100%); type: cell-based; settings: chlorocebus sabaeus, read-out: Activity; method in brief: as §1
[11] = Cytotoxicity against African green monkey Vero cells assessed as cell viability at 20 ug/ml after 72 hrs by CCK8 assay (reference value: 100%); type: cell-based; settings: chlorocebus sabaeus, read-out: Activity; method in brief: as §1
[12] = Cytotoxicity against African green monkey Vero cells assessed as cell viability at 0.039 ug/ml after 72 hrs by CCK8 assay (reference value: 100%); type: cell-based; settings: chlorocebus sabaeus, read-out: Activity; method in brief: as §1
[13] = Cytotoxicity against African green monkey Vero cells assessed as cell viability at 0.078 ug/ml after 72 hrs by CCK8 assay (reference value: 100%); type: cell-based; settings: chlorocebus sabaeus, read-out: Activity; method in brief: as §1
[14] = system: Mycobacterium tuberculosis; test: Antimycobacterial activity against drug-susceptible Mycobacterium tuberculosis clinical isolate; type: functional
Method in brief: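 Clinical isolates coded 960 (drug-susceptible), 330 (MDR) and 431 (XDR); MIC reported in μM.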

[15] = Cytotoxicity against African green monkey Vero cells assessed as cell viability at 0.156 ug/ml after 72 hrs by CCK8 assay (reference value: 100%); type: cell-based; settings: chlorocebus sabaeus, read-out: Activity; method in brief: as §1
[16] = Cytotoxicity against African green monkey Vero cells assessed as cell viability at 0.312 ug/ml after 72 hrs by CCK8 assay (reference value: 100%); type: cell-based; settings: chlorocebus sabaeus, read-out: Activity; method in brief: as §1
[17] = Cytotoxicity against African green monkey Vero cells assessed as cell viability at 0.02 ug/ml after 72 hrs by CCK8 assay (reference value: 100%); type: cell-based; settings: chlorocebus sabaeus, read-out: Activity; method in brief: as §1
[18] = Cytotoxicity against African green monkey Vero cells assessed as cell viability at 2.5 ug/ml after 72 hrs by CCK8 assay (reference value: 100%); type: cell-based; settings: chlorocebus sabaeus, read-out: Activity; method in brief: as §1

O=C(N/N=C/c1ccc(CSc2nc3ccccc3o2)cc1)c1ccncc1
MIC [1]: 0.312 µg/mL (≈ 0.803 µM) | viability at 72 h, 5 ug/ml [2]: 123% | MIC [3]: 0.24 µM (≈ 0.0932 µg/mL) | remaining at 0.5 h [4]: 76.5% | remaining at 0.25 h [5]: 90.1% | remaining at 1 h [6]: 66.6% | viability at 72 h, 1.25 ug/ml [7]: 123% | viability at 72 h, 10 ug/ml [8]: 130% | viability at 72 h, 0.625 ug/ml [9]: 118% | viability at 72 h, 0.01 ug/ml [10]: 127% | viability at 72 h, 20 ug/ml [11]: 109% | viability at 72 h, 0.039 ug/ml [12]: 127% | viability at 72 h, 0.078 ug/ml [13]: 119% | MIC [14]: 0.2 µM (≈ 0.0777 µg/mL) | viability at 72 h, 0.156 ug/ml [15]: 122% | viability at 72 h, 0.312 ug/ml [16]: 120% | viability at 72 h, 0.02 ug/ml [17]: 127% | viability at 72 h, 2.5 ug/ml [18]: 123%

O=C(NCc1ccc(CSc2nc3ccccc3s2)cc1)c1ccncc1
MIC [3]: > 128 µM

O=C(NCc1ccc(CSc2nc3ccccc3o2)cc1)c1cccnc1
MIC [3]: 58.2 µM (≈ 21.9 µg/mL)

O=C(N/N=C/c1ccc(CSc2nc3ccccc3o2)cc1)c1cccnc1
MIC [3]: 24.8 µM (≈ 9.63 µg/mL)

O=C(NCc1ccc(CSc2nc3ccccc3[nH]2)cc1)c1cccnc1
MIC [3]: 60.3 µM (≈ 22.6 µg/mL)

O=C(N/N=C/c1ccc(CSc2nc3ccccc3[nH]2)cc1)c1ccncc1
MIC [1]: 0.312 µg/mL (≈ 0.805 µM) | viability at 72 h, 5 ug/ml [2]: 113% | MIC [3]: 0.23 µM (≈ 0.0891 µg/mL) | remaining at 0.5 h [4]: 62% | remaining at 0.25 h [5]: 76.5% | remaining at 1 h [6]: 44.6% | viability at 72 h, 1.25 ug/ml [7]: 119% | viability at 72 h, 10 ug/ml [8]: 107% | viability at 72 h, 0.625 ug/ml [9]: 112% | viability at 72 h, 0.01 ug/ml [10]: 119% | viability at 72 h, 20 ug/ml [11]: 107% | viability at 72 h, 0.039 ug/ml [12]: 115% | viability at 72 h, 0.078 ug/ml [13]: 116% | MIC [14]: 0.2 µM (≈ 0.0775 µg/mL) | viability at 72 h, 0.156 ug/ml [15]: 115% | viability at 72 h, 0.312 ug/ml [16]: 111% | viability at 72 h, 0.02 ug/ml [17]: 116% | viability at 72 h, 2.5 ug/ml [18]: 114%

O=C(NCc1ccc(CSc2nc3ccccc3o2)cc1)c1ccncc1
MIC [3]: 0.9 µM (≈ 0.338 µg/mL) | MIC [14]: 16 µM (≈ 6.01 µg/mL)

O=C(NCc1ccc(CSc2nc3ccccc3s2)cc1)c1cccnc1
MIC [3]: > 128 µM

O=C(N/N=C/c1ccc(CSc2nc3ccccc3s2)cc1)c1ccncc1
MIC [1]: 0.625 µg/mL (≈ 1.55 µM) | viability at 72 h, 5 ug/ml [2]: 103% | MIC [3]: 0.24 µM (≈ 0.0971 µg/mL) | remaining at 0.5 h [4]: 57.2% | remaining at 0.25 h [5]: 76.3% | remaining at 1 h [6]: 34% | viability at 72 h, 1.25 ug/ml [7]: 103% | viability at 72 h, 10 ug/ml [8]: 96% | viability at 72 h, 0.625 ug/ml [9]: 94% | viability at 72 h, 0.01 ug/ml [10]: 97% | viability at 72 h, 20 ug/ml [11]: 91% | viability at 72 h, 0.039 ug/ml [12]: 99% | viability at 72 h, 0.078 ug/ml [13]: 99% | MIC [14]: 0.2 µM (≈ 0.0809 µg/mL) | viability at 72 h, 0.156 ug/ml [15]: 97% | viability at 72 h, 0.312 ug/ml [16]: 98% | viability at 72 h, 0.02 ug/ml [17]: 103% | viability at 72 h, 2.5 ug/ml [18]: 101%

O=C(N/N=C/c1ccc(CSc2nc3ccccc3[nH]2)cc1)c1cccnc1
MIC [3]: 114 µM (≈ 44.3 µg/mL)

O=C(N/N=C/c1ccc(CSc2nc3ccccc3s2)cc1)c1cccnc1
MIC [3]: > 128 µM

O=C(NCc1ccc(CSc2nc3ccccc3[nH]2)cc1)c1ccncc1
MIC [3]: 120 µM (≈ 45.1 µg/mL)

COc1cc(/C=N/NC(=O)c2ccncc2)ccc1O [FTIVAZIDE]
MIC [1]: 0.312 µg/mL (≈ 1.15 µM) | viability at 72 h, 5 ug/ml [2]: 100% | viability at 72 h, 1.25 ug/ml [7]: 105% | viability at 72 h, 10 ug/ml [8]: 95% | viability at 72 h, 0.625 ug/ml [9]: 100% | viability at 72 h, 0.01 ug/ml [10]: 95% | viability at 72 h, 20 ug/ml [11]: 90% | viability at 72 h, 0.078 ug/ml [13]: 114% | MIC [14]: 0.25 µM (≈ 0.0678 µg/mL) | viability at 72 h, 0.156 ug/ml [15]: 96% | viability at 72 h, 0.312 ug/ml [16]: 103% | viability at 72 h, 0.02 ug/ml [17]: 105% | viability at 72 h, 2.5 ug/ml [18]: 110%

NNC(=O)c1ccncc1 [ISONIAZID]
MIC [3]: 0.81 µM (≈ 0.111 µg/mL) | MIC [14]: 0.5 µM (≈ 0.0686 µg/mL)

COc1c(N2C[C@@H]3CCCN[C@@H]3C2)c(F)cc2c(=O)c(C(=O)O)cn(C3CC3)c12 [MOXIFLOXACIN]
MIC [3]: 0.5 µM (≈ 0.201 µg/mL)

O=[N+]([O-])c1cn2c(n1)OC[C@@H](OCc1ccc(OC(F)(F)F)cc1)C2 [PRETOMANID]
MIC [3]: 0.44 µM (≈ 0.158 µg/mL)

CO[C@H]1/C=C/O[C@@]2(C)Oc3c(C)c(O)c4c(O)c(c(/C=N/N5CCN(C)CC5)c(O)c4c3C2=O)NC(=O)/C(C)=C\C=C\[C@H](C)[C@H](O)[C@@H](C)[C@@H](O)[C@@H](C)[C@H](OC(C)=O)[C@@H]1C [RIFAMPIN]
MIC [3]: 0.08 µM (≈ 0.0658 µg/mL) | MIC [14]: 0.07 µM (≈ 0.0576 µg/mL)

CN[C@@H]1[C@H](O[C@H]2[C@H](O[C@H]3[C@H](O)[C@@H](O)[C@H](N=C(N)N)[C@@H](O)[C@@H]3N=C(N)N)O[C@@H](C)[C@]2(O)C=O)O[C@@H](CO)[C@H](O)[C@H]1O [STREPTOMYCIN]
MIC [3]: 0.48 µM (≈ 0.279 µg/mL)
